Reference: ChEMBL document CHEMBL4043302, “Lead Diversification at the Nanomole Scale Using Liver Microsomes and Quantitative Nuclear Magnetic Resonance Spectroscopy: Application to Phosphodiesterase 2 Inhibitors” (J Med Chem, 2018)

Tests used:
[1] = (§1) Apparent permeability across RRCK cells after 1.5 hrs; assay type: ADME, cell-based, Canis lupus familiaris, MDCKII-LE; conditions: dog, MDCK
[2] = Metabolic stability in human hepatocytes at 1 uM after 0.5 to 4 hrs by HPLC-HRMS method; assay type: ADME, cell-based, Hepatocyte
In short: (§2)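 Compound at 1 µM was dried from d6-DMSO and redissolved in Williams E medium. Pooled human hepatocytes were added at 680000 cells/mL. Samples were quenched in water/CH3CN (2:1) with 2% formic acid and clozapine as internal standard, then analysed by HPLC-HRMS in positive-ion full scan. k came from the slope of ln peak-area ratio versus time; CLint = k / cell concentration. Non-specific binding was not measured.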

[3] = Drug level in hamster liver microsomes treated with 7-(1,3-Dimethyl-5-(4-(trifluoromethyl)phenyl)-1H-pyrazol-4-yl)-5-(methoxymethyl)-2-methylimidazol[5,1-f ][1,2,4]triazin-4-(3H)-one at 20 uM after 1 hr by UHPLC-UV-HRMS method; assay type: ADME, microsome; conditions: cricetinae
In short: (§3)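 Preparative incubation: substrate 20 µM with liver microsomes (2 mg/mL) of the listed species in 0.1 M potassium phosphate, pH 7.5, with MgCl2 3.3 mM and NADPH 1.3 mM. Run at 37°C in a shaking water bath and stopped with an equal volume of CH3CN. Products were fractionated by HPLC and quantified by qNMR in d6-DMSO.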

[4] = Intrinsic clearance in human hepatocytes assessed per million cells at 1 uM after 0.5 to 4 hrs by HPLC-HRMS method; assay type: ADME, cell-based, Hepatocyte; conditions: for hepatocyte CLint at 1 µM: human hepatocytes, read-out: CLH; for CLint: hepatocytes, 1 µM; in short: as §2
Liver [5] = assay: Drug level in human liver microsomes treated with 2-(3,4-dimethoxybenzyl)-7-((2S,3R)-2-hydroxy-6-phenylhexan-3-yl)-5-methylimidazo[1,5-f][1,2,4]triazin-4(3H)-one at 20 uM after 1 hr by UHPLC-UV-HRMS method; assay type: ADME, microsome; in short: as §3
[6] = target: cGMP-dependent 3',5'-cyclic phosphodiesterase (Homo sapiens, UniProt O00408); assay: Inhibition of human PDE2A1 using 3',5'-[3H]cGMP as substrate after 30 mins by scintillation proximity assay
[7] = Drug level in cynomolgus monkey liver microsomes treated with 7-(1,3-Dimethyl-5-(5-(trifluoromethyl)pyridine-2-yl)-1H-pyrazol-4-yl)-2,5-dimethylimidazo[5,1-f ][1,2,4]triazin-4(3H)-one at 20 uM after 1.2 hrs by UHPLC-UV-HRMS method; assay type: ADME, Macaca fascicularis, microsome; in short: as §3
[8] = Drug level in rabbit liver microsomes treated with 7-(1,3-Dimethyl-5-(3-methyl-4-(trifluoromethyl)phenyl)-1H-pyrazol-4-yl)-2,5-dimethylimidazo[5,1-f ][1,2,4]triazin-4(3H)-one at 20 uM after 1 hr by UHPLC-UV-HRMS method; assay type: ADME, Oryctolagus cuniculus, microsome
Liver [9] = assay: Drug level in mouse liver microsomes treated with 7-(5-(4-Chlorophenyl)-1,3-dimethyl-1H-pyrazol-4-yl)-2,5-dimethylimidazo[5,1-f ][1,2,4]triazin-4(3H)-one at 20 uM after 1.5 hrs by UHPLC-UV-HRMS method; assay type: ADME, microsome; in short: as §3
Liver [10] = assay: Drug level in dog liver microsomes treated with 2-(3,4-dimethoxybenzyl)-7-((2R,3R)-2-hydroxy-6-phenylhexan-3-yl)-5-methylimidazo[1,5-f][1,2,4]triazin-4(3H)-one at 20 uM after 1 hr by UHPLC-UV-HRMS method; assay type: ADME, Canis lupus familiaris, microsome; in short: as §3
[11] = Drug level in hamster liver microsomes treated with 7-(5-(4-Methoxyphenyl)-1,3-dimethyl-1H-pyrazol-4-yl)-2,5-dimethylimidazo[5,1-f ][1,2,4]triazin-4(3H)-one at 20 uM after 1.5 hrs by UHPLC-UV-HRMS method; assay type: ADME, microsome; conditions: cricetinae; in short: as §3
[12] = Drug level in cynomolgus monkey liver microsomes treated with 5-(Difluoromethyl)-7-(1,3-dimethyl-5-(4-(trifluoromethyl)phenyl)-1H-pyrazol-4-yl)-2-methylimidazo[5,1-f ][1,2,4]triazin-4(3H)-one at 20 uM after 1.5 hrs by UHPLC-UV-HRMS method; assay type: ADME, Macaca fascicularis, microsome; in short: as §3
MDCKII-LE = assay: as §1; assay type: ADME, cell-based, Canis lupus familiaris; conditions: dog, mdckii-le, 1.5 h

Sequence of cGMP-dependent 3',5'-cyclic phosphodiesterase (O00408 whole entry): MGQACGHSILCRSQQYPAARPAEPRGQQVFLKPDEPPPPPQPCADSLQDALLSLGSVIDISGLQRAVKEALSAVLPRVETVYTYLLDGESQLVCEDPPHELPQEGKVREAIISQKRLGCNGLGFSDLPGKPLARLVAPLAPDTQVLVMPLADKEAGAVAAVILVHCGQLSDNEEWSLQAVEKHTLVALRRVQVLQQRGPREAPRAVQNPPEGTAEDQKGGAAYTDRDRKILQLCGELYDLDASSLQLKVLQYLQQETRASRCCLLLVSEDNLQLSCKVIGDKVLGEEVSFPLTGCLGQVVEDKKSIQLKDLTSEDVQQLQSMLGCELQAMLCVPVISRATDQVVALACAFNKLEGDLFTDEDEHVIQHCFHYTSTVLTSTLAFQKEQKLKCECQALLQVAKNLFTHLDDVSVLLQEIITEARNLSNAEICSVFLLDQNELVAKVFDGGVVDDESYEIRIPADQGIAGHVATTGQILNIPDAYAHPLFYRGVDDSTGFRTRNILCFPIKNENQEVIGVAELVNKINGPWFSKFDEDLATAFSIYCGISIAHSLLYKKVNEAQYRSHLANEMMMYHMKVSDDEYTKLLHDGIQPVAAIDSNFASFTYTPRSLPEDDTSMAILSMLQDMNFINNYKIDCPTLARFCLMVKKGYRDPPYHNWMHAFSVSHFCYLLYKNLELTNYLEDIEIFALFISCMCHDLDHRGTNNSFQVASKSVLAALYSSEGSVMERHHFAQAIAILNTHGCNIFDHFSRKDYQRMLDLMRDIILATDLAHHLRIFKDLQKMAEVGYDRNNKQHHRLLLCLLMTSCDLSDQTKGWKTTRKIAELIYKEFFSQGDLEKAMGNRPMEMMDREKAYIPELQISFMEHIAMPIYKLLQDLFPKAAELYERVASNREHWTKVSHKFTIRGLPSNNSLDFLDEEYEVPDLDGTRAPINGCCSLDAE

| Papp at 1.5 h [1] | Stability [2] | hepatocyte CLint at 1 µM [4] | Structure (SMILES) | also measured |
| --- | --- | --- | --- | --- |
| 0.94 ×10⁻⁶ cm/s | Stable | – | Cc1nn2c(-c3c(C)n[nH]c3-c3ccc(C(F)(F)F)cc3)nc(CO)c2c(=O)[nH]1 | Drug metabolism [3]: Metabolite_Detected |
| 8.3 ×10⁻⁶ cm/s | Stable | – | Cc1nn2c(-c3c(C)nn(C)c3-c3ccc(C(F)(F)F)cc3)nc(CO)c2c(=O)[nH]1 | IC50 [6]: 0.3 nM; Drug metabolism [3]: Metabolite_Detected |
| 1.2 ×10⁻⁶ cm/s | – | 14.7 µL/min/1e6 cells | Cc1nn2c(-c3c(C=O)nn(C)c3-c3ccc(C(F)(F)F)cn3)nc(C)c2c(=O)[nH]1 | Drug metabolism [7]: Metabolite_Detected |
| < 0.5 ×10⁻⁶ cm/s | Stable | – | Cc1nn2c(-c3c(C)nn(C)c3-c3ccc(C(F)(F)F)c(CO)c3)nc(CO)c2c(=O)[nH]1 | Drug metabolism [8]: Metabolite_Detected |
| 4.9 ×10⁻⁶ cm/s | – | 15 µL/min/1e6 cells | Cc1nn2c(-c3c(C)nn(C)c3-c3ccc(Cl)cc3)nc(CO)c2c(=O)[nH]1 | Drug metabolism (Liver [9]): Metabolite_Detected |
| 0.54 ×10⁻⁶ cm/s | Stable | – | Cc1nn2c(-c3c(CO)nn(C)c3-c3ccc(C(F)(F)F)cn3)nc(CO)c2c(=O)[nH]1 | Drug metabolism [7]: Metabolite_Detected |
| 3 ×10⁻⁶ cm/s | – | 3.9 µL/min/1e6 cells | Cc1nn2c(-c3c(C)nn(C)c3-c3ccc(C(F)(F)F)c(CO)c3)nc(C)c2c(=O)[nH]1 | Drug metabolism [8]: Metabolite_Detected |
| 13 ×10⁻⁶ cm/s | Stable | – | Cc1nn2c(-c3c(C)nn(C)c3-c3ccc(C(F)(F)F)c(C)c3)nc(CO)c2c(=O)[nH]1 | Drug metabolism [8]: Metabolite_Detected |
| 1 ×10⁻⁶ cm/s | Stable | – | Cc1nn2c(-c3c(CO)nn(C)c3-c3ccc(C(F)(F)F)cc3)nc(CO)c2c(=O)[nH]1 | Drug metabolism [3]: Metabolite_Detected |
| 1.7 ×10⁻⁶ cm/s | Stable | – | Cc1nn2c(-c3c(CO)nn(C)c3-c3ccc(C(F)(F)F)c(C)c3)nc(CO)c2c(=O)[nH]1 | Drug metabolism [8]: Metabolite_Detected |
| 6.3 ×10⁻⁶ cm/s | – | 5.5 µL/min/1e6 cells | Cc1nn2c(-c3c(CO)nn(C)c3-c3ccc(C(F)(F)F)cc3)nc(C(F)F)c2c(=O)[nH]1 | Drug metabolism [12]: Metabolite_Detected |
| 1.7 ×10⁻⁶ cm/s | Stable | – | Cc1nn2c(-c3c(C)nn(C)c3-c3ccc(C(F)(F)F)cn3)nc(CO)c2c(=O)[nH]1 | Drug metabolism [7]: Metabolite_Detected |
| 0.55 ×10⁻⁶ cm/s | Stable | – | Cc1nn2c(-c3c(CO)nn(C)c3-c3ccc(C(F)(F)F)c(CO)c3)nc(C)c2c(=O)[nH]1 | Drug metabolism [8]: Metabolite_Detected |
| 0.76 ×10⁻⁶ cm/s | Stable | – | COc1ccc(-c2c(-c3nc(CO)c4c(=O)[nH]c(C)nn34)c(C)nn2C)cn1 | Drug metabolism [11]: Metabolite_Detected |
| 19 ×10⁻⁶ cm/s | – | 11 µL/min/1e6 cells | Cc1nn2c(-c3c(CO)nn(C)c3-c3ccc(Cl)cc3)nc(C)c2c(=O)[nH]1 | Drug metabolism (Liver [9]): Metabolite_Detected |
| < 0.5 ×10⁻⁶ cm/s | Stable | – | Cc1nn2c(-c3c(CO)nn(C)c3-c3ccc(C(F)(F)F)cn3)nc(C)c2c(=O)[nH]1 | Drug metabolism [7]: Metabolite_Detected |
| 53 ×10⁻⁶ cm/s | Stable | – | Cc1nn2c(-c3c(C(=O)O)nn(C)c3-c3ccc(C(F)(F)F)c(C)c3)nc(C)c2c(=O)[nH]1 | Drug metabolism [8]: Metabolite_Detected |
| < 0.5 ×10⁻⁶ cm/s | Stable | – | COc1ccc(-c2[nH]nc(C)c2-c2nc(CO)c3c(=O)[nH]c(C)nn23)cn1 | Drug metabolism [11]: Metabolite_Detected |

Continued, molecule first:

| Structure (SMILES) | Papp at 1.5 h [1] | Stability [2] | hepatocyte CLint at 1 µM [4] | also measured |
| --- | --- | --- | --- | --- |
| COc1ccc(Cc2nn3c([C@@H](CCC(O)c4ccccc4)[C@H](C)O)nc(C)c3c(=O)[nH]2)cc1O (some centres undefined) | 1.2 ×10⁻⁶ cm/s | – | 9.6 µL/min/1e6 cells | Drug metabolism (Liver [5]): Metabolite_Detected |
| COc1ccc(Cc2nn3c([C@@H](CCC(=O)c4ccccc4)[C@H](C)O)nc(C)c3c(=O)[nH]2)cc1OC | – | – | 32 µL/min/1e6 cells | Drug metabolism (Liver [5]): Metabolite_Detected |
| COc1cc(Cc2nn3c([C@@H](CCC(O)c4ccccc4)[C@@H](C)O)nc(C)c3c(=O)[nH]2)ccc1O (some centres undefined) | 1.2 ×10⁻⁶ cm/s | – | 13 µL/min/1e6 cells | Drug metabolism (Liver [10]): Metabolite_Detected |
| COc1ccc(Cc2nn3c([C@@H](CC(O)C(O)c4ccccc4)[C@@H](C)O)nc(C)c3c(=O)[nH]2)cc1OC (some centres undefined) | 0.56 ×10⁻⁶ cm/s | – | 2.4 µL/min/1e6 cells | Drug metabolism (Liver [10]): Metabolite_Detected |
| COc1ccc(Cc2nn3c([C@@H](C(O)CC(O)c4ccccc4)[C@H](C)O)nc(C)c3c(=O)[nH]2)cc1OC (some centres undefined) | – | – | 4.3 µL/min/1e6 cells | Drug metabolism (Liver [5]): Metabolite_Detected |
| COCc1nc(-c2c(C)nn(C)c2-c2ccc(C(F)(F)F)cc2)n2c1c(=O)[nH]c(C)[n+]2[O-] | 7.9 ×10⁻⁶ cm/s | – | 13 µL/min/1e6 cells | Drug metabolism [3]: Metabolite_Detected |
| COc1ccc(-c2[nH]nc(C)c2-c2nc(C)c3c(=O)[nH]c(C)nn23)cn1 | 1.1 ×10⁻⁶ cm/s | – | 1.9 µL/min/1e6 cells | Drug metabolism [11]: Metabolite_Detected |
| Cc1nn2c(-c3c(C)n[nH]c3-c3ccc(C(F)(F)F)cc3)nc(C(F)F)c2c(=O)[nH]1 | 10 ×10⁻⁶ cm/s | – | 6.4 µL/min/1e6 cells | Drug metabolism [12]: Metabolite_Detected |
| Cc1nn2c(-c3c(C)n[nH]c3-c3ccc(O)nc3)nc(C)c2c(=O)[nH]1 | < 0.5 ×10⁻⁶ cm/s | Stable | – | IC50 [6]: > 2000 nM; Drug metabolism [11]: Metabolite_Detected |
| COc1ccc(Cc2nn3c([C@@H](CCC(O)c4ccccc4)[C@@H](C)O)nc(C)c3c(=O)[nH]2)cc1O (some centres undefined) | 1.1 ×10⁻⁶ cm/s | – | 12 µL/min/1e6 cells | Drug metabolism (Liver [10]): Metabolite_Detected |
| COc1ccc(Cc2nn3c([C@@H](CCC(=O)c4ccccc4)[C@@H](C)O)nc(C)c3c(=O)[nH]2)cc1OC | 11 ×10⁻⁶ cm/s | – | 25 µL/min/1e6 cells | Drug metabolism (Liver [10]): Metabolite_Detected |
| COc1ccc(Cc2nn3c([C@@H](CCC(O)c4ccccc4)[C@@H](C)O)nc(C)c3c(=O)[nH]2)cc1OC (single isomer, unassigned; diastereomer 1) | 2 ×10⁻⁶ cm/s | – | 14 µL/min/1e6 cells | Drug metabolism (Liver [10]): Metabolite_Detected |
| COc1ccc(Cc2nn3c([C@@H](CCC(O)c4ccccc4)[C@H](C)O)nc(C)c3c(=O)[nH]2)cc1OC (single isomer, unassigned; diastereomer 2) | – | – | – | CLint [4]: 14 µL/min/1e6 cells; Papp (MDCKII-LE): 2.2 ×10⁻⁶ cm/s |
| Cc1nc(-c2cnn3c2CN(CC2CCCC2O)CC3)c2c(=O)[nH]cnn12 (single isomer, unassigned; diastereomer 2) | – | – | – | IC50 [6]: > 2000 nM; CLint [4]: 5.8 µL/min/1e6 cells |
| COc1ccc(Cc2nn3c([C@@H](CCC(O)c4ccccc4)[C@H](C)O)nc(C)c3c(=O)[nH]2)cc1OC (stereo in doubt) | 2.8 ×10⁻⁶ cm/s | – | 11 µL/min/1e6 cells | Drug metabolism (Liver [5]): Metabolite_Detected |
| COc1ccc(Cc2nn3c([C@@H](CCC(O)c4ccccc4)[C@@H](C)O)nc(C)c3c(=O)[nH]2)cc1OC (stereo in doubt) | – | – | – | CLint [4]: 17 µL/min/1e6 cells; Papp (MDCKII-LE): 2.2 ×10⁻⁶ cm/s |
